ChEMBL document CHEMBL1145784, “Three dimensional pharmacophore modeling of human CYP17 inhibitors. Potential agents for prostate cancer therapy” (J Med Chem, 2003)
pIC50, pKi: −log10 of the molar value.

Target: T1, Steroid 17-alpha-hydroxylase/17,20 lyase (Homo sapiens, UniProt P05093)
T1 sequence (P05093 whole entry): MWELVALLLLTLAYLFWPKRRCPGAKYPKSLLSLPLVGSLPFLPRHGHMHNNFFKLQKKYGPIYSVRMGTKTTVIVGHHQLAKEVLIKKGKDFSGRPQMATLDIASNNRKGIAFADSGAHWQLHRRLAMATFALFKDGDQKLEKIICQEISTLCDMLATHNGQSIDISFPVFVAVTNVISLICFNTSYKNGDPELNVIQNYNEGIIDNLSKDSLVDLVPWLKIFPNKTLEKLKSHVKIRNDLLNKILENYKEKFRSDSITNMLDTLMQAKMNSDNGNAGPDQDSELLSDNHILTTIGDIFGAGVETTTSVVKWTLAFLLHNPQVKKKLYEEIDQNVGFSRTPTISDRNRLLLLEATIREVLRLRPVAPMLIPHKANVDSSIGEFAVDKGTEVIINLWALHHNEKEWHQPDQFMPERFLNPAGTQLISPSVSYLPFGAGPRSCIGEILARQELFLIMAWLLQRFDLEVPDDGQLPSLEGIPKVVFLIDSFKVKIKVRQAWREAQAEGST

`Clc1ccc(COC(Cn2ccnc2)c2ccc(Cl)cc2Cl)cc1` (centres undefined) [ECONAZOLE] was tested. Which pKi did it give?
Its pKi is 6.49.

How did the pKi turn out when `Clc1ccc(COC(Cn2ccnc2)c2ccc(Cl)cc2Cl)c(Cl)c1` (centres undefined) [MICONAZOLE] was run?
Its pKi is 6.61.

How did the pKi turn out when `Clc1ccc(C(Cn2ccnc2)OCc2ccsc2Cl)c(Cl)c1` (centres undefined) [TIOCONAZOLE] was run?
Its pKi is 6.30.

With `c1ccc(-c2ccc(C(c3ccccc3)n3ccnc3)cc2)cc1` (centres undefined) [BIFONAZOLE] as the compound, how does the pKi read?
Its pKi is 7.25.

Target: T1, Steroid 17-alpha-hydroxylase/17,20 lyase
Test: In vitro cytochrome P450 17A1 inhibition was assayed using the rapid acetic acid releasing assay (AARA), utilizing intact P450c17-expressing Escherichia coli or P450c17-LNCaP cells as the enzyme source.
Outline: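 Enzyme source was intact E. coli expressing P450c17 or P450c17-LNCaP cells. Substrate was [21-3H]-17α-hydroxypregnenolone, and CYP17 activity was read as tritiated acetic acid released by C-21 side-chain cleavage. Each compound was tested at five or more concentrations, in triplicate. IC50 was taken directly from plots of % inhibition versus concentration and reported as the mean of triplicate experiments.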

How did the pIC50 turn out when `CC(=O)O[C@H]1CCC2C3C=CC4=CC(=O)C=C[C@]4(C)C3CC[C@@]21C` (some centres undefined) was run?
The pIC50 was 6.18.

With `C[C@]12CC[C@H](O)CC1=CCC1C2CC[C@]2(C)/C(=N/NC(N)=O)CCC12` (some centres undefined) [NRB 03731] as the compound, how does the pIC50 read?
Its pIC50 is 6.75.

With `C[C@]12CCC(=O)C=C1CCC1C2CC[C@]2(C)C(n3cnc4ccccc43)=CCC12` (some centres undefined) as the compound, how does the pIC50 read?
The pIC50 was 6.04.

How did the pIC50 turn out when `C[C@]12CCC3C(CC=C4C[C@@H](O)CC[C@@]43C)C1CCC2C/C=N/O` (some centres undefined) was run?
Its pIC50 is 6.35.

`C[C@]12CC[C@H](O)CC1=CCC1C2CC[C@@]2(C)C1CC[C@H]2c1ccncn1` (some centres undefined) was tested. Which pIC50 did it give?
The pIC50 was 6.65.

With `C/C(=N/O)[C@@]1(O)CC[C@H]2[C@@H]3CC=C4C[C@@H](O)CC[C@]4(C)[C@H]3CC[C@@]21C` as the compound, how does the pIC50 read?
The pIC50 was 4.92.

With `C[C@]12CC[C@H](O)CC1=CCC1C2CC[C@]2(C)C(=N/N)/C(=N/O)CC12` (some centres undefined) as the compound, how does the pIC50 read?
Its pIC50 is 5.23.

`C[C@]12CC[C@H](O)CC1=CCC1C2CC[C@]2(C)C(n3ncnn3)=CCC12` (some centres undefined) was tested. Which pIC50 did it give?
Its pIC50 is 5.85.

How did the pIC50 turn out when `C[C@]12CCC(=O)C=C1CCC1C2CC[C@]2(C)C(n3ccnn3)=CCC12` (some centres undefined) was run?
Its pIC50 is 6.41.

`C[C@]12CCC3C(CC=C4C[C@@H](O)CC[C@@]43C)C1C/C(=N\O)C2` (some centres undefined) was tested. Which pIC50 did it give?
The pIC50 was 6.20.

`C[C@]12CC[C@@H](O)CC1=CC[C@@H]1[C@@H]2CC[C@]2(C)C(=C/C=N/O)CC[C@@H]12` was tested. Which pIC50 did it give?
The pIC50 was 6.49.

With `CCC(=O)O[C@H]1CC[C@H]2[C@@H]3CCC4=CC(=O)CC[C@]4(C)[C@H]3CC[C@]12C` [TESTOSTERONE PROPIONATE] as the compound, how does the pIC50 read?
The pIC50 was 7.25.

`C[C@]12CC[C@H](O)CC1=CCC1C2CC[C@]2(C)C(c3cncnc3)=CCC12` (some centres undefined) was tested. Which pIC50 did it give?
The pIC50 was 6.30.

`C[C@]12CC[C@H](O)CC1=CC[C@@H]1[C@@H]2CC[C@]2(C)C(c3cccnc3)=CC[C@@H]12` [ABIRATERONE] was tested. Which pIC50 did it give?
The pIC50 was 6.10.

`C[C@]12CC[C@H](O)CC1=CCC1C2CC[C@]2(C)C(n3ccnn3)=CCC12` (some centres undefined) was tested. Which pIC50 did it give?
Its pIC50 is 6.42.

With `C[C@]12CC[C@H](O)CC1=CCC1C2CC[C@]2(C)C(n3cnnn3)=CCC12` (some centres undefined) as the compound, how does the pIC50 read?
Its pIC50 is 5.59.

`C[C@]12CCC(=O)C=C1CCC1C2CC[C@]2(C)C(c3ccno3)=CCC12` (some centres undefined) was tested. Which pIC50 did it give?
The pIC50 was 6.00.

`C[C@]12CC[C@H](O)CC1=CCC1C2CC[C@]2(C)C(n3nccn3)=CCC12` (some centres undefined) was tested. Which pIC50 did it give?
The pIC50 was 5.43.

With `CC(CCC(=O)OC1CC2CC=CC1C2)[C@H]1CCC2C3CC=C4C[C@@H](O)CC[C@]4(C)C3CCC21` (some centres undefined) as the compound, how does the pIC50 read?
The pIC50 was 6.21.

`C[C@]12CCC(=O)C=C1CCC1C2CC[C@]2(C)C(n3ccnc3)=CCC12` (some centres undefined) was tested. Which pIC50 did it give?
Its pIC50 is 6.82.

How did the pIC50 turn out when `C[C@]12CCC(=O)C=C1CCC1C2CC[C@]2(C)C(n3cncn3)=CCC12` (some centres undefined) was run?
Its pIC50 is 5.92.

How did the pIC50 turn out when `C=C1C[C@@]2(C)C(=CC1=O)CCC1C2CC[C@@]2(C)C1CC[C@]2(C)OC(C)=O` (some centres undefined) was run?
The pIC50 was 6.25.

With `C/C(=N/O)C1=CC=C2[C@@H]3CCC4=CC(=O)CC[C@]4(C)[C@H]3CC[C@]12C` as the compound, how does the pIC50 read?
Its pIC50 is 5.77.

`C[C@]12CC[C@H](O)CC1=CCC1C2CC[C@]2(C)C(n3cncn3)=CCC12` (some centres undefined) was tested. Which pIC50 did it give?
Its pIC50 is 6.10.

Target: T1, Steroid 17-alpha-hydroxylase/17,20 lyase
Test: In vitro Cytochrome P450 17A1 inhibition in rapid acetic acid releasing assay (AARA) using intact P450c17-expressing Escherichia coli or P450c17-LNCaP cells as the enzyme source at 1 mM
Outline: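 Acetic acid releasing assay using intact P450c17-expressing E. coli or P450c17-LNCaP cells with [21-3H]-17α-hydroxypregnenolone as substrate. Activity was read as tritiated acetic acid formed from C-21 side-chain cleavage. Percent inhibition was recorded at a single inhibitor concentration of 1 mM.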

How did the inhibition at 1000 µM turn out when `CS(=O)(=O)Nc1cc(Cc2cc(NS(C)(=O)=O)cc(C(F)(F)F)c2)cc(C(F)(F)F)c1` was run?
Its inhibition at 1000 µM is roughly 25%.
